This is an account of results in ChEMBL document CHEMBL4024796, “Phenylthiomethyl Ketone-Based Fragments Show Selective and Irreversible Inhibition of Enteroviral 3C Proteases” (J Med Chem, 2018).

The source made the active and inactive calls. The rule behind the calls is not given here.

Data set [1] deals with Genome polyprotein (Coxsackievirus B3 (strain Nancy)) (UniProt P03313). The experiment in a line: Inhibition of Coxsackievirus B3 C-terminal His6-tagged protease 3C expressed in Escherichia coli BL21(DE3) at 650 uM using N-Dabcyl-KTLEALFQGPPVYE-(Edans)-NH2 as substrate after 30 mins by fluorescence assay relative to control. Summed up: (§1)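 Enzyme added from 40 μM and substrate from 20 μM working solutions, inhibitor in DMSO, DMSO alone as control. Fluorescence read at ex 355/em 538 nm over 30 min, triplicates. Apparent IC50 from a Hill-type fit of initial velocities; kobs for covalent reversible inhibition from progress-curve fits.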
Target sequence in this assay (P03313 whole entry): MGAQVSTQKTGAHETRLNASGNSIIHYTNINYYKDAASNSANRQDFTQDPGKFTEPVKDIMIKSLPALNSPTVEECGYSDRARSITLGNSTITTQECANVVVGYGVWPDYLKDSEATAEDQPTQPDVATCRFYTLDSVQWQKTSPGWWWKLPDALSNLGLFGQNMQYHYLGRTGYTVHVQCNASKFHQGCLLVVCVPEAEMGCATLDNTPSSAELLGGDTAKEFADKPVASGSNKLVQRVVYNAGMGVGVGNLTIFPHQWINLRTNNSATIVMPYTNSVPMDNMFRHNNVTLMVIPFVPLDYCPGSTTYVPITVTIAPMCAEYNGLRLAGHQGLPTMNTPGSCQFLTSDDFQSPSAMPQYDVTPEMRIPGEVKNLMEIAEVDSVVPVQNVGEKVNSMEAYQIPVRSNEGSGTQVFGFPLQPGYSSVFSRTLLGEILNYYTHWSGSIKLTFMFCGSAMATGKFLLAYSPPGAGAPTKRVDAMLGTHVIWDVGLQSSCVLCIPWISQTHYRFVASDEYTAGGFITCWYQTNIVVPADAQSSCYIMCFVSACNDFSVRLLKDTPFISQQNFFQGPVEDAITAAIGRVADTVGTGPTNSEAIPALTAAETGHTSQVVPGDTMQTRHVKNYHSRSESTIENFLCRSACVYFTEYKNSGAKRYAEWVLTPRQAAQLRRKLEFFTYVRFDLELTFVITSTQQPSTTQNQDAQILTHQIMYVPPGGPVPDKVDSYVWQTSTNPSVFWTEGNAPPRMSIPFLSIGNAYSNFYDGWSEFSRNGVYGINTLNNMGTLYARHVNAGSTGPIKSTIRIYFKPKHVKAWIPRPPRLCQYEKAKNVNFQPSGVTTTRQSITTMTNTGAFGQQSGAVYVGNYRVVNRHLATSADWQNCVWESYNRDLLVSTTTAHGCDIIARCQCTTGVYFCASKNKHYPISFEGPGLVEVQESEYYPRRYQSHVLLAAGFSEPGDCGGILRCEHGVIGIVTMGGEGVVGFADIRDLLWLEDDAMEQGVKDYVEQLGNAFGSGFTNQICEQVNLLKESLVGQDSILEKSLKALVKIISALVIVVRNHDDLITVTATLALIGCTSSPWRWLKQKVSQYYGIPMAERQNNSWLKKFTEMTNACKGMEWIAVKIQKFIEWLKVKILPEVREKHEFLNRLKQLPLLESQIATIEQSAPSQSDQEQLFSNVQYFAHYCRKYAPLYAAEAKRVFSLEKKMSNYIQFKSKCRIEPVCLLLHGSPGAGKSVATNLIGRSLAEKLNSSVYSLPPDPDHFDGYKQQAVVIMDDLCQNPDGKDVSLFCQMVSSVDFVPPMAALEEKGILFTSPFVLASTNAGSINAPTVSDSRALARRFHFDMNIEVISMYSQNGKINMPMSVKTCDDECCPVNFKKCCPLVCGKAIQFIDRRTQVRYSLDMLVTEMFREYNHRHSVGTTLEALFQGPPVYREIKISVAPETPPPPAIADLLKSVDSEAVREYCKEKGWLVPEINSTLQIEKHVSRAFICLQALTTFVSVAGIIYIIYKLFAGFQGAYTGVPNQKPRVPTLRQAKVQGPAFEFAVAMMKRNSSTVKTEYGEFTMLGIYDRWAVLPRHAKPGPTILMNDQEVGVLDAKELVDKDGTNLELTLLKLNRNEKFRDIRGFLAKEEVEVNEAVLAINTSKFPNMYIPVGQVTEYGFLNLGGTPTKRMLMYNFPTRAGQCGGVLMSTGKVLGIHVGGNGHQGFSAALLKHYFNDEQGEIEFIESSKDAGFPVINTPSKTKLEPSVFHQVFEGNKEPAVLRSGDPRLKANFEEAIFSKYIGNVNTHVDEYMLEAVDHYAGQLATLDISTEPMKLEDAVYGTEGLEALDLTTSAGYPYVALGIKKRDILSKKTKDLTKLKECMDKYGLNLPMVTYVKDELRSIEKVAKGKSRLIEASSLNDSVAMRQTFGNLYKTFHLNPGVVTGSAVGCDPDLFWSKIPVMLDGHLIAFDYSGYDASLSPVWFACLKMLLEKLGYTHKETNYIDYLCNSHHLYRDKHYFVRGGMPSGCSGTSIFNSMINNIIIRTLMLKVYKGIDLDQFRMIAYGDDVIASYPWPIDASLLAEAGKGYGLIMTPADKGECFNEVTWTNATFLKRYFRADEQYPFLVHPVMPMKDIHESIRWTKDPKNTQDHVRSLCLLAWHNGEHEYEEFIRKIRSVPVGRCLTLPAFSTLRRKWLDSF

Data set [2] shares this target. The experiment in a line: Inhibition of Coxsackievirus B3 C-terminal His6-tagged protease 3C expressed in Escherichia coli BL21(DE3) at 500 uM using N-Dabcyl-KTLEALFQGPPVYE-(Edans)-NH2 as substrate preincubated up to 60 mins followed by substrate addition by fluorescence assay. Particulars: TDE = time-dependent effect. Summed up:
(§2)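 CVB3 3Cpro preincubated with inhibitor (or DMSO control) in 100 mM HEPES-NaOH pH 7.5, 1 mM EDTA, 0.01% Triton X, lid-covered, for 60, 40, 20 or 0 min. Substrate then added and reaction followed 60 min (ex 355/em 538 nm). Relative activity calculated per 5-min step versus control. Triplicates per incubation time.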
Target sequence in this assay (P03313 whole entry): as above

For data set [3] the target is unchanged. The experiment in a line: (§3) Inhibition of Coxsackievirus B3 C-terminal His6-tagged protease 3C expressed in Escherichia coli BL21(DE3) using N-Dabcyl-KTLEALFQGPPVYE-(Edans)-NH2 as substrate after 30 mins by fluorescence assay. In outline: (§4)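 FRET cleavage assay in 100 mM HEPES-NaOH pH 7.5, 1 mM EDTA, 0.01% Triton X. Enzyme added from a 40 µM stock, substrate diluted to 20 µM before addition. Inhibitor in DMSO, DMSO alone as control. Fluorescence at 538 nm (ex 355 nm) over 30 min, triplicates. Apparent IC50 from nonlinear fit of vi/v0 = 1/(1+[I]/IC50)^h. Ki from koff/kon for covalent reversible binding.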
Target sequence in this assay (P03313 1541-1723 limits assumed): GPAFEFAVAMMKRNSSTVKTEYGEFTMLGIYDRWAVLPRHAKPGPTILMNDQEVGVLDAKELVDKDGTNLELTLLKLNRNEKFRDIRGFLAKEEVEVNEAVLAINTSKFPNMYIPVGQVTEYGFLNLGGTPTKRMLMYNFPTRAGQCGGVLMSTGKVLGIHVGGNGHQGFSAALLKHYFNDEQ

For data set [4], the target named is T1, Genome polyprotein (Coxsackievirus B3 (strain Nancy), UniProt P03313). The description is as §3. Summed up: as §4
The nature of data set [5]: Drug level in HEPES-NaOH buffer treated with 7,7-dimethyl-2,5-dioxo-5,6,7,8-tetrahydro-2H-chromene-3-carboxamide overnight by LC-MS analysis.
Data set [6] concerns the target Genome polyprotein (Coxsackievirus B3 (strain Nancy)) (UniProt P03313). Briefly: Inhibition of Coxsackievirus B3 C-terminal His6-tagged protease 3C expressed in Escherichia coli BL21(DE3) at 100 uM using N-Dabcyl-KTLEALFQGPPVYE-(Edans)-NH2 as substrate preincubated up to 60 mins followed by substrate addition by fluorescence assay. Particulars: TDE = time-dependent effect. In outline: as §2
Target sequence in this assay (P03313 whole entry): as the sequence (P03313 whole entry) above

The target is the same in data set [7]. Briefly: Irreversible inhibition of Coxsackievirus B3 C-terminal His6-tagged protease 3C expressed in Escherichia coli BL21(DE3) assessed as ratio of Kinact to Ki using N-Dabcyl-KTLEALFQGPPVYE-(Edans)-NH2 as substrate after 30 mins by fluorescence assay. In outline:
(§5)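 Same FRET assay (HEPES-NaOH 100 mM, EDTA 1 mM, Triton X 0.01%, pH 7.5; ex 355/em 538 nm; triplicates). kobs for irreversible inhibition obtained by fitting progress curves to [P]=vi/kobs(1−e^(−kobs·t)). kinact/KI taken from the slope of the linear portion of kobs versus inhibitor concentration.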
Target sequence in this assay (P03313 whole entry): as above

Data set [8] concerns enterovirus D68. The experiment in a line: Irreversible inhibition of Enetrovirus D68 C-terminal His6-tagged protease 3C expressed in Escherichia coli BL21(DE3) assessed as ratio of Kinact to Ki using N-Dabcyl-KTLEALFQGPPVYE-(Edans)-NH2 as substrate after 30 mins by fluorescence assay. Summed up:
as §5

Data set [9] addresses Genome polyprotein (Coxsackievirus B3 (strain Nancy)) (UniProt P03313). The experiment in a line: Irreversible inhibition of Coxsackievirus B3 C-terminal His6-tagged protease 3C expressed in Escherichia coli BL21(DE3) after 60 mins by LC-MS analysis.
Target sequence in this assay (P03313 whole entry): as above
Data set [10] shares this target. Briefly: Irreversible inhibition of Coxsackievirus B3 C-terminal His6-tagged protease 3C expressed in Escherichia coli BL21(DE3) assessed as protein-compound adduct formation after 60 mins by LC-MS analysis.
Target sequence in this assay (P03313 whole entry): as above
The target is the same in data set [11]. Briefly: Irreversible inhibition of Coxsackievirus B3 C-terminal His6-tagged protease 3C expressed in Escherichia coli BL21(DE3) assessed as thioether adduct formation after 60 mins by MALDi-TOF spectral analysis.
The test system of data set [12] is enterovirus D68. The experiment in a line: Binding affinity to Enetrovirus D68 C-terminal His6-tagged protease 3C at Cys147 residue expressed in Escherichia coli BL21(DE3) assessed as adduct formation after 30 mins by fluorescence assay.
The target in data set [13] is Genome polyprotein (Coxsackievirus B3 (strain Nancy)) (UniProt P03313). Briefly: Inhibition of Coxsackievirus B3 C-terminal His6-tagged protease 3C expressed in Escherichia coli BL21(DE3) using N-Dabcyl-KTLEALFQGPPVYE-(Edans)-NH2 as substrate preincubated up to 60 mins followed by substrate addition by fluorescence assay. Particulars: TDE = time-dependent effect. Summed up: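 Enzyme and inhibitor (or DMSO) preincubated in assay buffer (HEPES-NaOH pH 7.5, EDTA, Triton X) for 60, 40, 20 or 0 min under a lid. Reaction started by FRET substrate addition and followed 60 min by fluorescence (ex 355/em 538 nm). Triplicates per incubation time. Relative activity calculated for every 5-min step of the reaction.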

Data set [14] can be described thus: Glutathione reactivity assessed as GSH-adduct formation after 2 to 24 hrs by LC-MS/MS analysis. Summed up: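 Inhibitor in DMSO at 2.5 mM, mixed with equimolar glutathione in assay buffer (100 mM HEPES-NaOH, 1 mM EDTA, 0.01% Triton X, pH 7.5). Held at room temperature for 2 h and 24 h, with an aliquot taken by LC/MS after each period. Controls for each inhibitor omitted glutathione.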

Data set [15] is described as follows: Reversible inhibition of Enetrovirus D68 C-terminal His6-tagged protease 3C expressed in Escherichia coli BL21(DE3) using N-Dabcyl-KTLEALFQGPPVYE-(Edans)-NH2 as substrate after 30 mins by fluorescence assay. More on the design: species or system enterovirus D68. Summed up:
as §1

Data set [16] concerns the target T1, Genome polyprotein. Briefly: Reversible inhibition of Coxsackievirus B3 C-terminal His6-tagged protease 3C expressed in Escherichia coli BL21(DE3) using N-Dabcyl-KTLEALFQGPPVYE-(Edans)-NH2 as substrate after 30 mins by fluorescence assay. In outline:
as §4

Data set [17] can be described thus: Solubility of the compound. The data set is classed as physicochemical.
In data set [18] the test system is enterovirus D68. The experiment in a line: Binding affinity to Enetrovirus D68 C-terminal His6-tagged protease 3C at Cys60 residue expressed in Escherichia coli BL21(DE3) assessed as adduct formation after 30 mins by fluorescence assay.

T1 sequence (P03313 1541-1723 limits assumed): as the sequence (P03313 1541-1723 limits assumed) above

Consider `CC1(C)CC(=O)c2cc(C(N)=O)c(=O)oc2C1`, for which the inhibition in data set [1] was > 30%; in data set [2], “Tde”; in data set [3] it was “Dose-dependent effect”. Further, the IC50 in data set [4] was 355 µM. In addition, the affinity in data set [4] corresponds to a Ki of 393 µM.

Take `CC1(C)CC(=O)c2cc(C(=O)O)c(=O)oc2C1`: the Drug metabolism result in [5] is given as “Metabolite detected”.

Turning to `Cn1cc(C(=O)CSc2ccccc2)cc1C(N)=O`, the inhibition result in [1], in [9], in data set [10] and in [11] was “Active” in each case. In addition, the inhibition result in data set [6] was “Tde”; in [3], “Dose-dependent effect”. For the same molecule, the figures for the Ratio in data set [7] and in data set [8] were 16.8 M⁻¹ s⁻¹ and 21.3 M⁻¹ s⁻¹, respectively. Moreover, the outcome in data set [12] was Active.

As for `NC(=O)c1cc(C(=O)CSc2ccccc2)cn1C/C=C/c1ccccc1`, the Ratio in [7] turned out to be 54.4 M⁻¹ s⁻¹; in [8], 160 M⁻¹ s⁻¹. The inhibition result in data set [13] was “Tde”. In addition, in [12], the result was Active. In [14], the Drug metabolism entry was “Metabolite detected”.

In the case of `Cn1cc(C(=O)Cn2cccc(C(F)(F)F)c2=O)cc1C(N)=O`, the inhibition in [1] was < 20%.

As to `CC(=O)c1cc(C(N)=O)n(C/C=C/c2ccccc2)c1`, the Ki in data set [15] worked out at 422 µM; in data set [16] it was 197 µM. Moreover, the inhibition entry in data set [13] was “Tde”.

With `NC(=O)n1cc(C(=O)c2cc(O)ccc2Cl)cn1`, the solubility entry in data set [17] is “Insoluble”.

On to `NC(=O)c1cc(C(=O)C(Sc2ccccc2)Sc2ccccc2)cn1C/C=C/c1ccccc1`, for which the Ki in data set [16] was determined as 272 µM. The inhibition result in data set [13] is “Tde”.

With `Cc1ccc2[nH]c(C)c(C(=O)CSc3ccccc3)c2c1`, in data set [1], the inhibition entry is “inactive”.

`O=C(CSc1ccccc1)c1ccccc1`: the inhibition entry in [1] is “inactive”.

Regarding `NC(=O)c1cc(C(=O)CBr)cn1C/C=C/c1ccccc1`, the Ratio in data set [7] turned out to be 1710 M⁻¹ s⁻¹; in data set [8], 1210 M⁻¹ s⁻¹. Besides, the inhibition result in data set [13] is “Tde”. Moreover, the result in data set [18] and in [12] was Active. The Drug metabolism result in data set [14] was “Metabolite detected”.

Take `Cn1cc(C(=O)CSc2nnnn2C)cc1C(N)=O`: the inhibition in [1] was < 20%.

`CC(=O)c1c(C)[nH]c(C(N)=O)c1C`: the inhibition in data set [1] is < 20%.
